In article PMC5108443 (Cardiovascular Therapeutics, 2016):

Tests used:
[1] = Steady-state plasma pharmacokinetics of LCZ696 analytes; assay type: in vivo, human; conditions: for T1/2, mean (SD): LCZ696 200 mg bid (Day 21), patients with stable HF; for Exposure in patients with HF higher than in healthy subjects: LCZ696 200 mg bid, healthy-subject exposure from ref 20; for Dose proportionality of Cmax and AUC0-12 h: between LCZ696 100- and 200-mg doses; for Tmax / AUC(0-t) / Cmax: human, plasma
[2] = test system: plasma cGMP; assay: Plasma cGMP; assay type: in vivo, human; conditions: for Plasma cGMP, ratio-to-baseline (95% CI): geometric mean ratio; for Plasma cGMP, predose: geometric mean
[3] = test system: plasma ANP; assay: Plasma ANP; assay type: in vivo, human; conditions: for Plasma ANP, ratio-to-baseline (95% CI): geometric mean ratio; for Plasma ANP, predose: geometric mean
[4] = test system: urine cGMP; assay: Urine cGMP; assay type: in vivo, human; conditions: for Urine cGMP, ratio-to-baseline (95% CI): geometric mean ratio; for Urine cGMP: geometric mean
[5] = test system: urine ANP; assay: Urine ANP; assay type: in vivo, human; conditions: for Urine ANP, ratio-to-baseline (95% CI): geometric mean ratio; for Urine ANP: geometric mean
[6] = test system: plasma renin concentration (PRC); assay: Plasma renin concentration; assay type: in vivo, human; conditions: for PRC, ratio-to-baseline (95% CI): geometric mean ratio; for PRC, predose: geometric mean
How it was run: (§1)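 Chronic HF patients (NYHA II–IV, LVEF ≤40%), domiciled on a fixed 3 g sodium/5 g potassium diet. ACEI/ARB stopped over a 24-h run-in. Oral test compound given 100 mg bid for 7 days, then 200 mg bid for 14 days. Plasma drawn at baseline, predose, and 4, 12, 16, 24 h post-dose on Days 7 and 21. Geometric means; ratio-to-baseline with 95% CI by paired t-test on log data.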

[7] = test system: plasma renin activity (PRA); assay: Plasma renin activity; assay type: in vivo, human; conditions: for PRA, ratio-to-baseline (95% CI): geometric mean ratio; for PRA, predose: geometric mean
How it was run: as §1

[8] = test system: plasma aldosterone; assay: Plasma aldosterone; assay type: in vivo, human
How it was run: as §1

[9] = test system: plasma endothelin-1 (ET-1); assay: Plasma endothelin-1; assay type: in vivo, human
How it was run: as §1

[10] = test system: plasma NT-proBNP; assay: Plasma NT-proBNP; assay type: in vivo, human
How it was run: as §1

[11] = test system: urinary NT-proBNP; assay: Urinary NT-proBNP; assay type: in vivo, human
How it was run: (§2)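 Same patients, diet and oral dosing schedule. Urine collected over 24 h as two 12-h fractions (8:00–20:00, 20:00–8:00) at baseline, Day 7 and Day 21. Volume recorded; sodium, potassium and creatinine measured by standard laboratory methods, NT-proBNP by Elecsys immunoassay. Geometric means calculated; ratio-to-baseline by paired t-test on log-transformed data.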

[12] = Urinary sodium, potassium and creatinine excretion; assay type: in vivo, human; conditions: either treatment period (100 and 200 mg bid)
How it was run: as §2

[13] = Safety and tolerability: adverse events; assay type: in vivo, human
How it was run: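 Open-label study in HFrEF patients: 24-h run-in with ACEI/ARB stopped and other HF drugs kept, then oral test compound 100 mg bid for 7 days and 200 mg bid for 14 days. Patients domiciled on a standardized diet of 3 g sodium and 5 g potassium daily. Monitoring by ECG, vital signs, and electrolyte, renal and hepatic panels. Safety set comprised all patients dosed at least once.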

[14] = patients with HFrEF, PARADIGM-HF; cited from earlier work
[15] = Day 21 (LCZ696 200 mg bid), N=27
[16] = Day 7 (LCZ696 100 mg bid), N=30
[17] = Day 21, predose, LCZ696 200 mg bid for 14 days

Compound: C[C@H](C[C@@H](Cc1ccc(-c2ccccc2)cc1)NC(=O)CCC(=O)O)C(=O)O [LBQ657]
- T1/2, mean (SD) ([1]; oral): 18.4 (6.8) h
- Exposure in patients with HF higher than in healthy subjects [1]: ~110%
- Dose proportionality of Cmax and AUC0-12 h [1]: approximately dose‐proportional
- Tmax ([1]; oral, 200 mg): ≤ 2.5 h
- AUC(0-t) ([1]; po, 100 mg): 82600 ng·h/mL
- Cmax ([1]; po, 100 mg): 9100 ng/mL
- Tmax ([1]; po, 100 mg): 2.5 h
- AUC(0-t) ([1]; po, 200 mg): 147000 ng·h/mL
- Cmax ([1]; po, 200 mg): 16300 ng/mL
- Tmax ([1]; po, 200 mg): 2 h

Compound: CCOC(=O)[C@H](C)C[C@@H](Cc1ccc(-c2ccccc2)cc1)NC(=O)CCC(=O)O [Sacubitril, sacubitril]
- T1/2, mean (SD) ([1]; oral): 3.9 (3.6) h
- Exposure in patients with HF higher than in healthy subjects [1]: approximately 55%
- Dose proportionality of Cmax and AUC0-12 h [1]: approximately dose‐proportional
- Tmax ([1]; oral, 200 mg): ≤ 0.5 h
- AUC(0-t) ([1]; po, 100 mg): 1540 ng·h/mL
- Cmax ([1]; po, 100 mg): 1230 ng/mL
- Tmax ([1]; po, 100 mg): 0.5 h
- AUC(0-t) ([1]; po, 200 mg): 3150 ng·h/mL
- Cmax ([1]; po, 200 mg): 2410 ng/mL
- Tmax ([1]; po, 200 mg): 0.5 h

Compound: CCCCC(=O)N(Cc1ccc(-c2ccccc2-c2nnn[nH]2)cc1)[C@H](C(=O)O)C(C)C [Valsartan, valsartan, reference compound]
- T1/2, mean (SD) ([1]; oral): 13.7 (5.0) h
- Exposure in patients with HF higher than in healthy subjects [1]: ~132%
- Dose proportionality of Cmax and AUC0-12 h [1]: less than dose‐proportional
- Tmax ([1]; oral, 200 mg): ≤ 2 h
- AUC(0-t) ([1]; po, 100 mg): 25900 ng·h/mL
- Cmax ([1]; po, 100 mg): 3810 ng/mL
- Tmax ([1]; po, 100 mg): 2 h
- AUC(0-t) ([1]; po, 200 mg): 38800 ng·h/mL
- Cmax ([1]; po, 200 mg): 6040 ng/mL
- Tmax ([1]; po, 200 mg): 2 h

Compound: Sacubitril/valsartan [LCZ696]
- Plasma cGMP, ratio-to-baseline (95% CI) ([2]; Day 7 (LCZ696 100 mg bid)): 1.24 (1.06–1.45) P = 0.008
- Plasma cGMP, predose ([2]; Day 7 (LCZ696 100 mg bid), N=30, patients with HFrEF): 13.83 nmol/L
- Plasma cGMP, ratio-to-baseline (95% CI) ([2]; Day 21 (LCZ696 200 mg bid)): 1.38 (1.16–1.65) P < 0.001
- Plasma cGMP, predose [2, 15]: 15.07 nmol/L
- Plasma ANP, ratio-to-baseline (95% CI) ([3]; Day 7 (LCZ696 100 mg bid)): 0.92 (0.80–1.05) P = 0.223
- Plasma ANP, predose [3, 16]: 105.20 pg/mL
- Plasma ANP, ratio-to-baseline (95% CI) ([3]; Day 21 (LCZ696 200 mg bid)): 1.00 (0.80–1.26) P = 0.986
- Plasma ANP, predose [3, 15]: 110.83 pg/mL
- Plasma ANP versus baseline ([3]; either treatment period (100 and 200 mg bid)): not significantly different from baseline
- Urine cGMP, ratio-to-baseline (95% CI) ([4]; Day 7 (LCZ696 100 mg bid)): 1.17 (0.97–1.40) P = 0.090
- Urine cGMP [4, 16]: 1096.09 nmol
- Urine cGMP, ratio-to-baseline (95% CI) ([4]; Day 21 (LCZ696 200 mg bid)): 1.22 (1.01–1.47) P = 0.040
- Urine cGMP [4, 15]: 1180.57 nmol
- Urine ANP, ratio-to-baseline (95% CI) ([5]; Day 7 (LCZ696 100 mg bid)): 1.69 (1.40–2.03) P < 0.001
- Urine ANP [5, 16]: 353.42 ng
- Urine ANP, ratio-to-baseline (95% CI) ([5]; Day 21 (LCZ696 200 mg bid)): 1.82 (1.54–2.17) P < 0.001
- Urine ANP [5, 15]: 378.48 ng
- PRC, ratio-to-baseline (95% CI) ([6]; Day 7 (LCZ696 100 mg bid)): 4.30 (2.78–6.64) P < 0.001
- PRC, predose [6, 16]: 42.64 pg/mL
- PRC, ratio-to-baseline (95% CI) ([6]; Day 21 (LCZ696 200 mg bid)): 3.50 (2.13–5.76) P < 0.001
- PRC, predose [6, 15]: 34.11 pg/mL
- PRA, ratio-to-baseline (95% CI) ([7]; Day 7 (LCZ696 100 mg bid)): 3.94 (2.27–6.87) P < 0.001
- PRA, predose ([7]; Day 7 (LCZ696 100 mg bid), 29 patients): 2.70 ng/mL/h
- PRA, ratio-to-baseline (95% CI) ([7]; Day 21 (LCZ696 200 mg bid)): 2.27 (1.20–4.32) P = 0.014
- PRA, predose ([7]; Day 21 (LCZ696 200 mg bid), 26 patients): 1.64 ng/mL/h
- Predose plasma aldosterone level compared with baseline ([8]; Day 7 (LCZ696 100 mg bid)): trend toward a reduction
- Decrease in plasma aldosterone levels ([8]; Day 21): 21%
- Plasma aldosterone, ratio-to-baseline [95% CI] [8, 17]: 0.79 [0.65–0.95]
- Predose plasma ET-1 level compared with baseline ([9]; Day 7 (LCZ696 100 mg bid)): trend toward a reduction
- Plasma ET-1, ratio-to-baseline [95% CI] [9, 17]: 0.80 [0.71–0.91]
- Plasma NT-proBNP, ratio-to-baseline [95% CI] ([10]; Day 7 (LCZ696 100 mg bid)): 0.53 [0.45–0.62]
- Plasma NT-proBNP, ratio-to-baseline [95% CI] ([10]; Day 21 (LCZ696 200 mg bid)): 0.56 [0.45–0.70]
- Urinary NT-proBNP, ratio-to-baseline ([11]; after LCZ696 100 mg bid for 7 days): 0.68
- Urinary NT-proBNP, ratio-to-baseline ([11]; after LCZ696 200 mg bid for 14 days): 0.74
- Change in mean urinary sodium, potassium, and creatinine excretion [12]: No statistically significant changes
- Dose relation of the frequency of AEs ([13]; 100 vs 200 mg bid): not dose related
- Deaths or serious AEs during the study ([13]; LCZ696 100 mg bid 7 days then 200 mg bid 14 days, 30 patients): No deaths or serious AEs occurred
- Subjects with AE ([13]; LCZ696 100 mg bid (N=30), 7-day titration period): 16 (53.3%) n (%)
- Overall tolerability ([13]; LCZ696 100 mg bid for 7 days and 200 mg bid for 14 days): well tolerated
- Subjects with AE ([13]; LCZ696 200 mg bid (N=30), 14-day treatment period): 15 (50.0%) n (%)
- Subjects with AE ([13]; Total (N=30)): 21 (70.0%) n (%)
- Patients who completed the study treatment as per protocol ([13]; of 30 patients): 27 (90%) n (%)
- Hypotension reported as an AE ([13]; whole study): not reported
- Reduction of CV and all-cause mortality and HF hospitalizations versus enalapril [14]: superior
